# Autophagy mod – autophagy modulators in MEF cells, primary screen, imaging, high-content, MEF GFP-LC3 | MEF GFP-LC3 puncta imaging; test concentration mostly 10 µM | calls only at 10 µM (by protocol) | hit rate 0.98% among 190,000;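 active = percentage of spot-positive cells more than 3 SD above its plate mean, without a fluorescence outlier flag or 80% toxicity; inconclusive = no clear call, values can overlap the other calls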;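 also: spot-positive cell cutoff set from DMSO-treated cells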
# HSV replic up – enhancers of HSV replication in host cells, fold increase, host cell viability | HSV replication augmentation in cells | AID 1956, 2009 | maximum fold increase | hit rate 0.005% among 220,000; in the data active = maximum fold increase above about 1.5; inconclusive = no clear call, values can overlap the other calls; tested in PC3 cells
# Insulin prom inh – inhibitors of insulin promoter-driven GFP, primary screen, imaging, TRM-6 cells (human fetal islet line), eGFP reporter, cell count; reporter expression induced with tamoxifen; inhibition, % at 2 µM; hit rate 0.9% among 130,000; AID 1273, 2008;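 active = inhibition above the mean plus 3 SD, with well images judged a real hit on visual review, cut at about 60% in these data, passing the limit was not always enough; inconclusive = inhibition over the cutoff but images rejected on review; inactive = inhibition not above the cutoff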
# Ins promoter up – insulin promoter activators in MIN6 cells, imaging, high-content screening, mouse beta cells. MIN6 insulin promoter-GFP reporter; active compounds read high. z-score at 5 µM. hit rate 0.3% among 190,000. AID 1625, 2009;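 active = z-score above 3 at 5 µM with at least 500 cells counted in the well; inconclusive = wells under 500 cells, flagged as cytotoxic or low count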
# Furin inh – human furin inhibitors, primary screen, biochemical, fluorescence intensity; P09958; purified furin, fluorogenic substrate cleavage; inhibition, % at 20 µM or 30 µM; hit rate 0.061% among 220,000; in the data active = inhibition above about 25%
# Target sequence (P09958 108-714 limits assumed): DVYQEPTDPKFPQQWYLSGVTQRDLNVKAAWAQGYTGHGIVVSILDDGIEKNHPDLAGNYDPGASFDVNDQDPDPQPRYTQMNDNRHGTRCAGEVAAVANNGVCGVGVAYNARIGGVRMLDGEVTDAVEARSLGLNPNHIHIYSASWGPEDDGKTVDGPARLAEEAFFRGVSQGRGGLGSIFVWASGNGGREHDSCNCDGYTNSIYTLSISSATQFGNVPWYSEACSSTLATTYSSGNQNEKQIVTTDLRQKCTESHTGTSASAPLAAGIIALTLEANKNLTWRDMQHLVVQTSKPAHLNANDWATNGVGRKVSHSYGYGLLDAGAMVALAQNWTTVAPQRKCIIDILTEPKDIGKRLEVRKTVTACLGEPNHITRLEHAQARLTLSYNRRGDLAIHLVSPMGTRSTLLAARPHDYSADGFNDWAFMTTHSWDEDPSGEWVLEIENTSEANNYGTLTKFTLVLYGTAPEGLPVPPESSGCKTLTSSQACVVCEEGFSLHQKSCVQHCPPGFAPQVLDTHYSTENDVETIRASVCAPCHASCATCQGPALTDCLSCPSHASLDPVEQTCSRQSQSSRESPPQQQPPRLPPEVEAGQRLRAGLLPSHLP
# Dynein cargo inh – inhibitors of GR-EGFP nuclear translocation, primary screen, dynein cargo transport inhibitor project, imaging, high-content, 3617.4 mouse cells; test concentration mostly 20 µM; stimulated with dexamethasone, 1 µM; active compounds read low; z-score, hits read low; hit rate 0.47% among 220,000; AID 1381, 2008;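 active = plate z-score of nuclear minus cytoplasmic receptor signal below a set negative limit, without overly bright fluorescence or cell loss, cut at about -3.5 in these data, passing the limit was not always enough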;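 also: z-score of nuclear minus cytoplasmic ring GR-EGFP intensity difference per well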
#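 Buffer or medium: tet-free, stripped-serum medium; Also added: dexamethasone, 1.0 µM final; Technique: high-content fluorescence imaging after fixation; Times: 48 h induction, 1 h compound, 30 min dex at 37 °C; Read-out: per-cell GR-EGFP intensity, nucleus versus surrounding cytoplasmic ring, well-averaged.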
# The depositor's hits bear a star; i = inactive; ? = inconclusive; . = no result given; + = active, no number. A selection: hits, their analogues and other compounds. The true share with any hit is near 2%.
SMILES,Autophagy mod,HSV replic up,Insulin prom inh,Ins promoter up,Furin inh,Dynein cargo inh
COc1cc(CC(=O)Nc2cccc(SC)c2)cc(OC)c1OC,i,i,75*,-1.4,-31,-0.44
O=C(/C=C/c1ccncc1)c1cc(Cl)ccc1O,.,?,.,-0.44,-18,-0.59
O=C(CCN1CCN(c2ccccc2)CC1)NNC(=S)Nc1ccccc1Cl,i,i,.,-1.1,-20,-0.33
COc1cccc(C2NC(=O)N(CCCC(=O)O)C(C)=C2C(=O)OCc2ccccc2)c1 (stereo not given),.,i,.,.,.,.
CCOCCCNc1nc2c(C)cccn2c(=O)c1/C=C1\SC(=S)N(C(C)CC)C1=O (stereo not given),.,?,.,.,2,-6.3
Cc1ccc(-c2cc3ccccc3nc2N2CCOCC2)cc1,+,i,.,-0.44,-18,0.72
CCCCCCc1cc2cc(-c3nnc(-c4cc(OC)c(OC)c(OC)c4)o3)c(=O)oc2cc1O,?,.,33,10*,1,-0.33
COc1ccc(/C=C2\CCC/C(=C\C=N\N(C)C)C2=O)cc1,i,i,-12,-1.2,0,-2.7
S=C(Nc1ccccc1)N1CCN(c2ccc(N3CCOCC3)nn2)CC1,i,i,75*,-0.4,-24,-0.12
COc1ccc(OC)c(CNC(=O)Cc2c(C(=O)O)[nH]c3ccc(Cl)cc23)c1,i,i,78*,1.3,-29,-0.9
COc1cc(S(=O)(=O)N2CCOCC2)ccc1NC(=O)COC(=O)C12CC3CC(CC(C3)C1)C2,i,i,58,3.9*,-6,0.94
CCc1ccc(C2(O)CC(C(F)(F)F)=NN2C(=O)Cc2ccc([N+](=O)[O-])cc2)cc1 (stereo not given),i,i,-55,.,-14,1.6
O=[N+]([O-])c1cc2c(cc1/C=N/Nc1nc(Nc3ccccc3)nc(N3CCCCC3)n1)OCO2,+,i,-18,.,-15,0.71
COc1ccc(NS(=O)(=O)c2ccc(N3CC(O)=C(c4ccccc4)C3=N)cc2)cc1,.,i,.,1.2,-14,-0.17
COc1ccccc1NC(=O)C1=C(C)NC2=C(C(=O)CC(c3ccc(OC)c(OC)c3)C2)C1c1coc2ccccc2c1=O (stereo not given),i,i,0,-0.71,-2,0.99
O=C(Nc1nc2ccc(S(=O)(=O)N3CCCCC3)cc2s1)C1CCCO1 (stereo not given),i,i,-5,-0.42,-4,-0.76
COc1ccc(N/N=C(\C=N\O)C(=O)c2ccc(OC)cc2)cc1,+,i,-25,-0.68,-6,0.15
O=S(=O)(Nc1ccc(S(=O)(=O)N2CCCCCC2)cc1)c1cccs1,i,i,86*,.,-4,0.73
COc1ccc(-c2nc(N)n(C(=O)c3ccccc3Cl)n2)cc1,i,i,15,-0.14,-13,0.36
O=C1NN(c2ccc(Cl)c(Cl)c2)C(=O)/C1=C/c1cccc(OC(=O)c2cccs2)c1,i,i,52,-1.1,5,-3.8*
CC(=O)NC(=S)Nc1ccc(NC(=O)c2cccnc2Cl)cc1,.,i,.,-0.57,-17,0.59
CCCCCCCn1c2c(c(=N)c3c1CCC3)CCCC2,+,i,-111,?,4,2.8
Cc1ccc(C(=O)NCc2ccccn2)cc1Cl,i,i,.,-0.84,-32,-0.49
N#C/C(=C\c1cn(Cc2ccc(F)cc2)c2ccccc12)C(=O)NCc1ccco1,+,i,14,-0.49,-14,-0.26
O=c1oc(-c2cccs2)nc2sc3c(c12)CCCC3,i,i,68*,0.56,-15,-0.076
SMILES,Autophagy mod,HSV replic up,Insulin prom inh,Ins promoter up,Furin inh,Dynein cargo inh
Cn1c(N)c(C(=O)COC(=O)CCCc2nc3ccccc3s2)c(=O)n(C)c1=O,+,i,0,0.4,-16,0.94
O=[N+]([O-])c1ccc(Nc2ccccc2F)nc1,i,i,.,0.23,-4,-0.54
COc1ccc(N2CCN(C(=O)CN(c3ccc(Br)cc3)S(C)(=O)=O)CC2)cc1,i,i,75*,-1.2,2,2.6
CCOC(=O)CN1N=C(c2ccc(Cl)s2)CSC1=O,i,i,58,0.19,0,-0.69
C=CCNc1sc(C(=O)c2ccc(Br)s2)c(N)c1C#N,+,i,.,.,-4,-0.36
CCN(CC)CCNC(=O)c1cccc(NC(=O)C(=O)c2cc(Br)ccc2NC(C)=O)c1,+,i,67,-2,-15,0.13
CSc1ncc(Cl)c(C(=O)Nc2sc3c(c2C(=O)NCc2ccco2)CCCC3)n1,+,i,-20,0.09,-13,-0.46
COc1ccc(NC(=S)NC(NC(=O)c2cccc3ccccc23)C(Cl)(Cl)Cl)c([N+](=O)[O-])c1 (stereo not given),+,i,-6,0.17,-32,0.91
CCCN1C(=O)/C(=C/c2c(NCCCOCC)nc3c(C)cccn3c2=O)SC1=S,+,?,-27,5.7*,-18,-1.5
CCCC(=O)NCCc1cc2cc(C)c(C)cc2[nH]c1=O,i,i,86*,0.12,-15,-0.089
COc1cccc(CNC23CC4CC(CC(C4)C2)C3)c1OCc1ccccc1,+,i,.,-1.6,-6,0.51
Clc1ccc(C2=C3CCCCn4c(-c5ccccc5)c[n+](c43)C2)cc1,+,i,-8,.,-29,-2.8
COc1nc(Cl)cn(-c2ccc(C)cc2)c1=O,i,i,-13,0.12,-6,-0.51
Cc1ccc(NC(=S)/C(=C(\[O-])c2ccc(C)c([N+](=O)[O-])c2)[n+]2ccccc2)cc1C,i,i,-9,-0.01,2,-0.07
Cc1cccc(NC(=S)N(CCN2CCOCC2)Cc2ccccc2F)c1,i,i,33,0.09,-27,-0.65
CC(=O)Nc1ccc(-c2cc(NC(C)=O)n(-c3ccccc3)n2)cc1,i,i,.,0.92,-5,0.34
CCN(CC)CCNC(CC(=O)Nc1ccc(Cl)cc1Cl)C(=O)O (stereo not given),i,i,94*,.,-7,1.6
CSc1n[nH]c(NCc2ccc(C)cc2)n1,i,i,63,.,27*,0.22
O=c1ccc(NS(=O)(=O)c2ccccc2)cn1Cc1ccc(Cl)c(Cl)c1,i,i,-60,4.3*,-10,1.6
CN(C)c1nc(Cl)nc(NCCOc2ccccc2)n1,i,i,66*,0.41,-30,-0.33
CCN1CC(CCN2CCOCC2)C(c2ccccc2)(c2ccccc2)C1=O (stereo not given),.,i,.,.,.,.
COc1ccc(/C=N/Nc2ccc([N+](=O)[O-])cc2S(=O)(=O)N2CCN(C)CC2)cc1,+,i,.,0.19,-8,-0.75
Cc1nc(C)c(NC(=O)OC(C)C)cc1NC(=O)OC(C)C,i,i,55,0.57,-34,-1.1
COC(=O)[C@@H]1CC[C@H](C)[C@@H](c2ccc(C)cc2)N1C(=O)c1ccc(/C=N/OCC[C@@H]2C=C[C@H](OC(C)=O)[C@@H](COC(C)=O)O2)cc1,i,.,0,-0.23,0,0.95

# Source: PubChem BioAssay
